From ChEMBL document CHEMBL1938316, “Synthesis and anti-HCV activity evaluation of anilinoquinoline derivatives” (Bioorg Med Chem Lett, 2012)
pEC50: −log10 of the molar value. Active and inactive are the calls of the source. The calls are words filed in the database; no cut-off is given here.

Legend:
[1] = Selectivity index, ratio of CC50 for human Ava5 cells to IC50 for HCV replication; assay type: functional
Procedure, shortened: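 CC50 from MTS viability in Ava5 cells, run in parallel with replicon treatment (0.5–150 µM, 3 days, versus 0.1% DMSO mock). EC50 is 50% reduction in HCV RNA by RT-qPCR. Index calculated as CC50/EC50.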

Hepatitis C virus [2] = assay: Antiviral activity against HCV infected in human Ava5 cells assessed as reduction in HCV RNA level after 3 days by qRT-PCR analysis; assay type: functional, organism-based, Hepacivirus hominis; conditions: for pEC50: Ava5, 72 h
Procedure, shortened: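 Ava5 cells (Huh7 harbouring HCV subgenomic replicon) exposed to compounds at 0.5–150 µM for 3 days. Total cellular RNA quantified by RT-qPCR with HCV-specific primers, normalised to GAPDH mRNA. EC50 is the concentration lowering HCV RNA by 50% versus 0.1% DMSO mock, from non-linear regression. Means of triplicate experiments.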

Hepatitis C virus [3] = assay: Antiviral activity against HCV infected in human Ava5 cells assessed as inhibition of NS5B protein expression after 4 days by Western blot analysis; assay type: functional, organism-based; conditions: Hepacivirus hominis
Procedure, shortened: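 Ava5 cells (Huh7 carrying HCV subgenomic replicon) incubated 4 days with compound at 2.5–15 µM; 0.1% DMSO as mock. Cell lysates analysed by western blot with anti-NS5B antibody, GAPDH as loading control.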

Huh-7 = assay: Inhibition of HCV NS3/4A protease expressed in human Huh7 cells coexpressing EGFP at 15 uM after 3 days by secretory alkaline phosphatase reporter gene assay; assay type: cell-based; conditions: Hepacivirus hominis
Procedure, shortened: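 Huh-7 cells transfected 6 h with 0.5 µg pEG(Δ4AB)SEAP-NS3/4A reporter plasmid, then treated with compound at 5, 10, 12.5 and 15 µM. Controls: 10 nM BILN 2061 (positive) and 0.1% DMSO (mock). SEAP activity in culture medium read after 3 days, expressed as % reduction versus mock. Triplicates, mean ± SD.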

[4] = test system: Internal ribosome entry site (IRES); assay: Inhibition of HCV IRES-mediated translation by secretory alkaline phosphatase reporter gene assay; assay type: nucleic-acid assay; conditions: Hepacivirus hominis
Hepacivirus hominis = assay: Inhibition of HCV NS5B polymerase activity by luciferase reporter gene assay
Hepatitis C virus [5] = assay: Antiviral activity against HCV infected in human Ava5 cells assessed as reduction in HCV RNA level at 15 uM after 3 days by qRT-PCR analysis relative to control; assay type: functional, Hepacivirus hominis; design: scale not given: the % may be the effect or the level left
Procedure, shortened: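 HCV replicon Ava5 cells treated 3 days at 2.5–15 µM. HCV RNA measured by RT-qPCR, normalised to GAPDH mRNA, relative to 0.1% DMSO mock. Triplicate experiments, mean ± SD.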

| Compound | Ratio CC50/EC50 [1] | pEC50 (Hepatitis C virus [2]) | other results |
| --- | --- | --- | --- |
| c1ccc(Nc2ccc3ccccc3n2)cc1 | 1.96 | 4.64 | – |
| COc1ccc(Nc2ccc3ccccc3n2)cc1 | 1 | 4.37 | – |
| O=[N+]([O-])c1ccc(Nc2ccc3ccccc3n2)cc1 | 2.4 | 4.70 | – |
| Brc1ccccc1Nc1ccc2ccccc2n1 | 1 | 4.22 | – |
| O=[N+]([O-])c1cc(Nc2ccc3ccccc3n2)ccc1O | 3.8 | 4.66 | – |
| Clc1cc(Br)ccc1Nc1ccc2ccccc2n1 | 1 | 4.35 | – |
| Cc1cc(Cl)ccc1Nc1ccc2ccccc2n1 | 3.4 | 4.90 | – |
| c1ccc(COc2cccc(Nc3ccc4ccccc4n3)c2)cc1 | 3.1 | 4.82 | – |
| Cc1ccc(Nc2ccc3ccccc3n2)c(C)c1 | 1 | 4.46 | – |
| COc1cc(Nc2ccc3ccccc3n2)cc(OC)c1OC | 3 | 4.60 | – |
| CCOC(=O)c1ccc(Nc2ccc3ccccc3n2)cc1 | 2.9 | 4.30 | – |
| Cc1cccc(C)c1Nc1ccc2ccccc2n1 | 1 | 4.40 | – |
| COc1cc(Nc2ccc3ccccc3n2)cc(OC)c1 | 1 | 4.48 | – |
| O=[N+]([O-])c1cccc(Nc2ccc3ccccc3n2)c1 | 10 | 5.15 | inhibition (Hepatitis C virus [3]): Dose-dependent effect; inhibition (Huh-7): 40%; Activity (Hepatitis C virus [2]; Hepacivirus hominis): Dose-dependent effect; inhibition [4]: inactive; inhibition (Hepacivirus hominis): inactive; Activity (Hepatitis C virus [5]): 80% |
| Clc1ccc(Nc2ccc3ccccc3n2)cc1 | 1.1 | 4.28 | – |
| Cc1cc(C)cc(Nc2ccc3ccccc3n2)c1 | 1 | 4.51 | – |
| N#Cc1ccc(Nc2ccc3ccccc3n2)cc1 | 3.5 | 4.84 | – |
| Cc1ccc(Nc2ccc3ccccc3n2)cc1 | 1 | 4.37 | – |
